For one data set, the target named is T1, Lysyl oxidase homolog 3 (Homo sapiens, UniProt P58215).
T1 sequence (P58215 whole entry): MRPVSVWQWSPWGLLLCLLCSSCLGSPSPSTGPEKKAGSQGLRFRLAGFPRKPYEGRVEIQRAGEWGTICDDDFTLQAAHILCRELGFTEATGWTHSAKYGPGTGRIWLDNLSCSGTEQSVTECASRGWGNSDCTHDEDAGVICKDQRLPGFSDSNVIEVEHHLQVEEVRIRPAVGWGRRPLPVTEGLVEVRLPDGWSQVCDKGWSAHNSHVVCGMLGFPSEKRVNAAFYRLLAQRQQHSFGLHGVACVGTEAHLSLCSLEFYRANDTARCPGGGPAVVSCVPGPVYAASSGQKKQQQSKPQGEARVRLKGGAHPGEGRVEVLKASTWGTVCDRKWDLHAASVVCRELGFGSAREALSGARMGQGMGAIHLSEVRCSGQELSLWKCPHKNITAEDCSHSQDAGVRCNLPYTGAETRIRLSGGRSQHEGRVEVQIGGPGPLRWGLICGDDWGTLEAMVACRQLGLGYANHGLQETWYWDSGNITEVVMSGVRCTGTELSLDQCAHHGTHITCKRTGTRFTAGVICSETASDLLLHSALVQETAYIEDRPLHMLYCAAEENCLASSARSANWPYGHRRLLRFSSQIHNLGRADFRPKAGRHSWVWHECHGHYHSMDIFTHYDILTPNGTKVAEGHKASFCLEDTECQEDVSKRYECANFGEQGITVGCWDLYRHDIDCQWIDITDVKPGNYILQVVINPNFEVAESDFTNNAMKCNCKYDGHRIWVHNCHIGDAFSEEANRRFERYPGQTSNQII
Nature of the data set: Inhibition of recombinant human C-terminal His10-tagged LOXL3 (1 to 753 residues) assessed as reduction in H2O2 production using DAP as substrate preincubated for 2 hrs followed by substrate addition measured every 2 minutes for 50 minutes by Amplex red dye based fluorescence assay.

A further data set has as its target T2, Protein-lysine 6-oxidase (Homo sapiens, UniProt P28300).
T2 sequence (P28300 whole entry): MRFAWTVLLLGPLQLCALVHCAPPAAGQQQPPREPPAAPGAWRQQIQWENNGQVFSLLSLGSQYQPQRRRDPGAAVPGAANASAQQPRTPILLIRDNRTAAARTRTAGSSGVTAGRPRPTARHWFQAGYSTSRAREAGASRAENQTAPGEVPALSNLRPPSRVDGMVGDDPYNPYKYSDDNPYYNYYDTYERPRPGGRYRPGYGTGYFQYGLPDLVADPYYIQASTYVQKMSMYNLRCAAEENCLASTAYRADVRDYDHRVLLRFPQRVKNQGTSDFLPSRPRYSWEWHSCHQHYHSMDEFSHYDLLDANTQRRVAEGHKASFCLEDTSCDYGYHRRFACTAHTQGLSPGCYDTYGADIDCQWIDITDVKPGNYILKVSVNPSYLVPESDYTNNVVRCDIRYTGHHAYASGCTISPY
Nature of the data set: Inhibition of full length recombinant human LOX expressed in HEK cells assessed as reduction in H2O2 production using DAP as substrate preincubated for 2 hrs followed by substrate addition measured every 2 minutes for 50 minutes in presence of BSA by Amplex red dye based fluorescence assay. The procedure, abridged:
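Enzyme source: serum-free conditioned media from HEK cells stably expressing human LOX, with BSA added to give measurable activity. Activity is measured as H2O2 from oxidative deamination of 1,5-diaminopentane (DAP), read by Amplex Red. IC50 is given as geometric mean x/÷ geometric standard deviation, with N-values reported.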

For data set [1], the target named is T3, Amine oxidase [flavin-containing] B (Homo sapiens, UniProt P27338).
T3 sequence (P27338 whole entry): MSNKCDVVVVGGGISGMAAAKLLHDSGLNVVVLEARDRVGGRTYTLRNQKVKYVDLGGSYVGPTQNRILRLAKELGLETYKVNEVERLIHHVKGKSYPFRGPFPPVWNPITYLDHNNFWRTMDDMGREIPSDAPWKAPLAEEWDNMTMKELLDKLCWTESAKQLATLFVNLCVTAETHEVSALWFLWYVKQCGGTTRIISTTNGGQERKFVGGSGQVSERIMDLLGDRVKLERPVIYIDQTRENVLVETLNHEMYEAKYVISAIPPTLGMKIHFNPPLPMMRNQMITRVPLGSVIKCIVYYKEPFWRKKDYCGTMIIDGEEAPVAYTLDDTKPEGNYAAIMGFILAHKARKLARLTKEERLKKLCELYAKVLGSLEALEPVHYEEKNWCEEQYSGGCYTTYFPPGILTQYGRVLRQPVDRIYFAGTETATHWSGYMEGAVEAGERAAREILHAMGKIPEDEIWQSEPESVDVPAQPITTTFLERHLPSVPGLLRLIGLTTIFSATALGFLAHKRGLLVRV
Nature of the data set: Inhibition of recombinant human MAO-B at 30 uM using benzylamine as substrate preincubated for 2 hrs followed by substrate addition measured every 30 secs for 10 minutes by Amplex red dye based fluorescence assay.

The target in the next data set is T4, Lysyl oxidase homolog 2 (Mus musculus, UniProt P58022).
T4 sequence (P58022 whole entry): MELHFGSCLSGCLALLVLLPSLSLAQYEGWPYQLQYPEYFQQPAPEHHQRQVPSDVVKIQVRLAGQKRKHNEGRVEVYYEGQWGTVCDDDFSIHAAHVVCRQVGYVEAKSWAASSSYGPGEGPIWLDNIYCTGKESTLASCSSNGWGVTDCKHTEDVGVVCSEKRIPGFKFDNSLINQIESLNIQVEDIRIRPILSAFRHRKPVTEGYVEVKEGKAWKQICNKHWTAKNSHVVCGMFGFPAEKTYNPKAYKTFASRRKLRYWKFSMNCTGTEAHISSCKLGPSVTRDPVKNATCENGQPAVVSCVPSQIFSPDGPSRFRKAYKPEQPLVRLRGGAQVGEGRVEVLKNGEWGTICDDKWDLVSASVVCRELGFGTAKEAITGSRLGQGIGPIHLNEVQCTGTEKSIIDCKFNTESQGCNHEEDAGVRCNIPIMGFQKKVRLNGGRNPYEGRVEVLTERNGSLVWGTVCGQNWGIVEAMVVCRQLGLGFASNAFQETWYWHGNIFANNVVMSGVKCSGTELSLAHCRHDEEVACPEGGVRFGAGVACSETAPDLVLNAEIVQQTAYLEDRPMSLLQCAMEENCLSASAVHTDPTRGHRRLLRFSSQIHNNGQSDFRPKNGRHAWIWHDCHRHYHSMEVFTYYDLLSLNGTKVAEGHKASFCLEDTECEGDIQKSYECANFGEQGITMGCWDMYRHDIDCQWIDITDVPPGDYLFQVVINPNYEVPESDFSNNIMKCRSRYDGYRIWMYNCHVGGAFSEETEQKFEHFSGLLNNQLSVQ
Nature of the data set: Inhibition of full length recombinant mouse LOXL2 expressed in CHO cells assessed as reduction in H2O2 production using DAP as substrate preincubated for 2 hrs followed by substrate addition measured every 2 minutes for 50 minutes in presence of BSA by Amplex red dye based fluorescence assay. In kind it is cell-based. The procedure, abridged:
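Rodent LOXL2 is tested under the same conditions as the BSA-supplemented assay: conditioned media plus BSA, with DAP as substrate and Amplex Red detection of H2O2. Species are mouse and rat. IC50 is the geometric mean x/÷ geometric standard deviation from 3 determinations.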

As usually defined, the IC50 is the concentration that gives 50% inhibition.

On to `NCc1ccnc(Cl)c1`, for which the IC50 on Lysyl oxidase homolog 3 is 214 nM; on Protein-lysine 6-oxidase it was 5910 nM; on Lysyl oxidase homolog 2, 227 nM. Besides, the “inhibition (INH)” value in data set [1] is “Not Active”.

The values above are taken from ChEMBL document CHEMBL3994667, “Small Molecule Lysyl Oxidase-like 2 (LOXL2) Inhibitors: The Identification of an Inhibitor Selective for LOXL2 over LOX” (ACS Med Chem Lett, 2017).
